Like-named read-outs stand apart in the source and are kept apart here.
Key:
[1] = Stability in human whole blood; format: in vitro ADME; conditions: 37°C, no increase in salicylic acid
[2] = test system: Salmonella typhimurium TA 98; test: Ames bacterial reverse mutation assay, pre-incubation method; format: cell-based
[3] = test system: cryopreserved human hepatocytes; test: Cytotoxicity; format: cell-based; conditions: 72 hours
In short: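 Cryopreserved hepatocytes from three donors (1 male, 2 female, Caucasian, 43–59 y) were thawed, plated at 0.15 million cells/well on collagen-coated plates at 37°C in 5% CO2, medium-changed after 2–4 h attachment, and recovered overnight. Cells were exposed to 0.3, 3 or 30 µM test compound or 0.1% DMSO vehicle for 72 h, with medium renewed daily. MTS conversion to formazan was then read, in triplicate.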

[4] = test system: memory deficits; conditions: mouse model of Alzheimer's disease; ref Davies et al., 2011; cited from earlier work
[5] = test system: Salmonella typhimurium TA 1537; test: Ames bacterial reverse mutation assay, pre-incubation method; format: cell-based
[6] = test system: CYP2B6; test: CYP mRNA induction in human hepatocytes; format: in vitro ADME; conditions: 0.3, 3, 30 µM; 72 hours; 3 donors
[7] = ref Davies et al., 2002; Zagol-Ikapitte et al., 2010a; cited from earlier work
[8] = test system: Salmonella typhimurium TA 1535; format: cell-based; conditions: pre-incubation
[9] = test system: Salmonella typhimurium TA 100; format: cell-based; conditions: pre-incubation
[10] = −S9, 0.05 mg/plate as printed (third dose row)

## CC(=O)O.NCc1ccccc1O [2-HOBA, 2-Hydroxybenzylamine acetate]
[1]
  metabolism in whole blood: some 2-HOBA metabolism was observed
[2]; +S9, 0.05 mg/plate
  Mean plate counts (revertant colonies): 25.7±3.1
[2]; +S9, 0.15 mg/plate
  Mean plate counts (revertant colonies): 23.7±2.5
[2]; +S9, 0.5 mg/plate
  Mean plate counts (revertant colonies): 24.3±2.1
[2]; +S9, 1.5 mg/plate
  Mean plate counts (revertant colonies): 25.7±3.1
[2]; +S9, 5 mg/plate
  Mean plate counts (revertant colonies): 22.3±3.2
[2]; +S9 and −S9, all dose levels
  Change in revertant colony counts vs negative control (mutagenicity): No changes in revertant colony counts were observed
[2]; −S9, 0.05 mg/plate
  Mean plate counts (revertant colonies): 20.0±1.0
[2]; [10]
  Mean plate counts (revertant colonies): 20.7±2.1
[2]; −S9, 0.15 mg/plate
  Mean plate counts (revertant colonies): 16.7±1.5
[2]; −S9, 1.5 mg/plate
  Mean plate counts (revertant colonies): 22.3±3.2
[2]; −S9, 5 mg/plate
  Mean plate counts (revertant colonies): 23.0±1.0
[3]; all concentrations (0.3, 3, 30 µM), any donor
  % formazan absorbance relative to vehicle: ≥ 94%
[3]; donor 1, 0.3 µM
  Formazan absorbance: 0.82
  Formazan absorbance (% of vehicle): 117 % of vehicle
[3]; donor 1, 3 µM
  Formazan absorbance: 0.81
  Formazan absorbance (% of vehicle): 115 % of vehicle
[3]; donor 1, 30 µM
  Formazan absorbance: 0.75
  Formazan absorbance (% of vehicle): 107 % of vehicle
[3]; donor 2, 0.3 µM
  Formazan absorbance: 0.37
  Formazan absorbance (% of vehicle): 94 % of vehicle
[3]; donor 2, 3 µM
  Formazan absorbance: 0.38
  Formazan absorbance (% of vehicle): 96 % of vehicle
[3]; donor 2, 30 µM
  Formazan absorbance: 0.39
  Formazan absorbance (% of vehicle): 100 % of vehicle
[3]; donor 3, 0.3 µM
  Formazan absorbance: 0.64
  Formazan absorbance (% of vehicle): 99 % of vehicle
[3]; donor 3, 3 µM
  Formazan absorbance: 0.66
  Formazan absorbance (% of vehicle): 102 % of vehicle
[3]; donor 3, 30 µM
  Formazan absorbance: 0.67
  Formazan absorbance (% of vehicle): 104 % of vehicle
[3]; mean of 3 donors, 0.3 µM
  Formazan absorbance: 0.61
  Formazan absorbance (% of vehicle): 103 % of vehicle
[3]; mean of 3 donors, 3 µM
  Formazan absorbance: 0.62
  Formazan absorbance (% of vehicle): 104 % of vehicle
[3]; mean of 3 donors, 30 µM
  Formazan absorbance: 0.61
  Formazan absorbance (% of vehicle): 103 % of vehicle
[4]
  memory deficits: protection from memory deficits
[5]; +S9, 0.05 mg/plate
  Mean plate counts (revertant colonies): 6.7±0.6
[5]; +S9, 0.15 mg/plate
  Mean plate counts (revertant colonies): 7.3±1.2
[5]; +S9, 0.5 mg/plate
  Mean plate counts (revertant colonies): 8.0±1.0
[5]; +S9, 1.5 mg/plate
  Mean plate counts (revertant colonies): 7.0±1.0
[5]; +S9, 5 mg/plate
  Mean plate counts (revertant colonies): 6.3±1.5
[5]; +S9 and −S9, all dose levels
  Change in revertant colony counts vs negative control (mutagenicity): No changes in revertant colony counts were observed
[5]; −S9, 0.05 mg/plate
  Mean plate counts (revertant colonies): 6.7±0.6
[5]; [10]
  Mean plate counts (revertant colonies): 7.0±0.0
[5]; −S9, 0.15 mg/plate
  Mean plate counts (revertant colonies): 6.0±1.0
[5]; −S9, 1.5 mg/plate
  Mean plate counts (revertant colonies): 6.0±1.0
[5]; −S9, 5 mg/plate
  Mean plate counts (revertant colonies): 6.3±1.2
[6]
  CYP2B6 mRNA induction (concentration-dependent >2-fold increase): no evidence of mRNA induction
[7]
  γKA scavenging rate relative to the rate of formation of γKA protein adducts: 980 fold
[8]; +S9, 0.05 mg/plate
  Mean plate counts (revertant colonies): 12.0±2.0
[8]; +S9, 0.15 mg/plate
  Mean plate counts (revertant colonies): 12.0±1.0
[8]; +S9, 0.5 mg/plate
  Mean plate counts (revertant colonies): 14.3±2.1
[8]; +S9, 1.5 mg/plate
  Mean plate counts (revertant colonies): 12.3±0.6
[8]; +S9, 5 mg/plate
  Mean plate counts (revertant colonies): 11.7±2.1
[8]; +S9 and −S9, all dose levels
  Change in revertant colony counts vs negative control (mutagenicity): No changes in revertant colony counts were observed
[8]; −S9, 0.05 mg/plate
  Mean plate counts (revertant colonies): 12.7±1.5
[8]; [10]
  Mean plate counts (revertant colonies): 12.0±1.0
[8]; −S9, 0.15 mg/plate
  Mean plate counts (revertant colonies): 11.7±1.5
[8]; −S9, 1.5 mg/plate
  Mean plate counts (revertant colonies): 11.3±1.5
[8]; −S9, 5 mg/plate
  Mean plate counts (revertant colonies): 12.0±1.7
[9]; +S9, 0.05 mg/plate
  Mean plate counts (revertant colonies): 114.7±12.9
[9]; +S9, 0.15 mg/plate
  Mean plate counts (revertant colonies): 120.7±7.6
[9]; +S9, 0.5 mg/plate
  Mean plate counts (revertant colonies): 119.3±7.6
[9]; +S9, 1.5 mg/plate
  Mean plate counts (revertant colonies): 112.0±7.2
[9]; +S9, 5 mg/plate
  Mean plate counts (revertant colonies): 114.0±12.5
[9]; +S9 and −S9, all dose levels
  Change in revertant colony counts vs negative control (mutagenicity): No changes in revertant colony counts were observed
[9]; −S9, 0.05 mg/plate
  Mean plate counts (revertant colonies): 98.7±2.3
[9]; [10]
  Mean plate counts (revertant colonies): 103.7±1.5
[9]; −S9, 0.15 mg/plate
  Mean plate counts (revertant colonies): 96.7±6.1
[9]; −S9, 1.5 mg/plate
  Mean plate counts (revertant colonies): 94.7±4.2
[9]; −S9, 5 mg/plate
  Mean plate counts (revertant colonies): 105.3±6.1

From paper PMC6220894 (Food and chemical toxicology : an international journal …, 2018)
